Laboratory results as given in ChEMBL document CHEMBL3044975, “Hybrid ubiquinone: novel inhibitor of mitochondrial complex I” (Biochim Biophys Acta, 2002).

Columns and labels:
[1] = target: T1, NADH-ubiquinone oxidoreductase chain 1 (Bos taurus, UniProt P03887); assay: Inhibition of Bos taurus (bovine) mitochondrial complex 1 assessed as reduction in enzyme activity by NADH-DB oxidoreductase assay
[2] = target: T1, NADH-ubiquinone oxidoreductase chain 1; assay: Inhibition of Bos taurus (bovine) mitochondrial complex 1 assessed as reduction in enzyme activity by NADH-DU oxidoreductase assay
Summary of the method: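 Bovine heart submitochondrial particles (SMP) at 30 µg protein/ml. 50 µM decyl ubiquinone is the acceptor. SMP are preincubated with the HU for 5 min, then 50 µM NADH is added. NADH oxidation is read at 340 nm, 30 °C. IC50 from two independent experiments.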

T1 sequence (P03887 whole entry): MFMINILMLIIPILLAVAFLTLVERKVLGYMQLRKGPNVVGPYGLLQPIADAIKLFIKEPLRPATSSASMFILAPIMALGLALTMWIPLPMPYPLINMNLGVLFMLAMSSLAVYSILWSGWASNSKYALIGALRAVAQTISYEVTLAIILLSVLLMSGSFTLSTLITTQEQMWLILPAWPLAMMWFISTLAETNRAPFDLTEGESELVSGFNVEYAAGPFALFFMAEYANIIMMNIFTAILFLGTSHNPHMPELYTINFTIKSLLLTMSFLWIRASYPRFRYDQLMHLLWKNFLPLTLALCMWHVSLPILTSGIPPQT

SMILES	IC50 [1] [nM]	IC50 [2] [nM]
COC1=C(OC)C(=O)C(CN(C)C(=O)c2ccc(Oc3ccc(C(C)(C)C)cc3)cc2)=C(C)C1=O	77	88
CCN(CC1=C(C)C(=O)C(OC)=C(OC)C1=O)C(=O)c1ccc(Oc2ccc(C(C)(C)C)cc2)cc1	370	630
COC1=C(OC)C(=O)C(CNC(=O)c2ccc(Oc3ccc(C(C)(C)C)cc3)cc2)=C(C)C1=O	340	530
COC1=C(OC)C(=O)C(CC(=O)N(C)c2ccc(Oc3ccc(C(C)(C)C)cc3)cc2)=C(C)C1=O	1800	2000
CCCCc1ccc(Oc2ccc(C(=O)N(C)CC3=C(C)C(=O)C(OC)=C(OC)C3=O)cc2)cc1	970	840
COC1=C(OC)C(=O)C(CCN(C)C(=O)c2ccc(Oc3ccc(C(C)(C)C)cc3)cc2)=C(C)C1=O	470	760
COC1=C(OC)C(=O)C(CCCCCCN(C)C(=O)c2ccc(Oc3ccc(C(C)(C)C)cc3)cc2)=C(C)C1=O	1100	610
CCCCCCCCCCC(=O)N(C)CC1=C(C)C(=O)C(OC)=C(OC)C1=O	11800	6200
CN(C)C(=O)c1ccc(Oc2ccc(C(C)(C)C)cc2)cc1	650	–
C/C=C(\C)[C@H](O)[C@H](C)/C=C(C)/C=C/C/C(C)=C/Cc1nc(OC)c(OC)c(O)c1C [PIERICIDIN A]	3	–
